From PubChem BioAssay
STAT3 act = activators of IL-6 induced STAT3 signaling. 190,000 compounds, 0.91% hits. U3A cells, IL-6 STAT3-luciferase reporter, luminescence; 100% = signal with IL-6 EC80 alone. AID 871. activation (% of control), % at 5.6 µM;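 active means activation above the screen-wide mean of compound activation plus 3 SD, cut at about 130% in these data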;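 further: 0% = background luminescence of wells with medium and substrate only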
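Test system: human U3A cells carrying STAT3-luciferase construct; control set: IL-6-only wells as 100% reference; timing: compound pre-incubation 1 h before IL-6, then 6 h stimulation at 37 °C; also added: IL-6 stimulus at 33 ng/mL final; evaluation: % activation versus median of IL-6-stimulated wells; detection: reporter luminescence signal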
STAT3 inh = STAT3 signaling inhibition; U3A cells, IL-6 STAT3-luciferase reporter, luminescence; host cell line lacks STAT1; inhibition, % at 5.5 µM; 190,000 compounds, 0.89% hits; AID 862;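 active means inhibition above the mean inhibition across all screened compounds plus 3 SD, cut at about 44% in these data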;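 further: 0% = DMSO only wells and 100% = 100 µM nifuroxazide control wells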
STAT1 act = activators of IFN-gamma induced STAT1 signaling; NIH 3T3 STAT1-luciferase reporter, luminescence; 100% = IFN-gamma alone, no compound; activation (% of control), % at 5.5 µM; 200,000 compounds, 2.6% hits;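 active means activation above the screen-wide mean activation plus 3 SD, cut at about 130% in these data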;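 further: raw ratio to IFN-gamma control signal so 100% means no change and 0% no light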
APP 5'UTR act = activates APP 5'UTR luciferase reporter. SH-SY5Y APP 5'UTR luciferase reporter, luminescence; zero percent = DMSO vehicle wells. activation, % at 2 µM. 190,000 compounds, 1% hits. AID 1276;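 active means activation above a set limit, based on mean plus 3 SD of controls, cut at about 140% in these data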
STAT1 blocker = inhibitors of IFN-gamma induced STAT1 signaling; NIH 3T3 STAT1-luciferase reporter, luminescence; inhibition, % at 5.5 µM; 200,000 compounds, 0.35% hits;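 active means inhibition above a set limit, the mean inhibition across all tested compounds plus 3 SD, cut at about 34% in these data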;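 further: 0% = IFN-gamma with DMSO and 100% = IFN-gamma with 300 µM nifuroxazide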
NF-kB expr up = compounds increasing NF-kB expression in human neuronal cells. NF-kB reporter expression; hits give high values. fold change at 12.5 µM. 190,000 compounds, 1.6% hits. AID 1239; in the data active means fold change above about 3.3
The depositor's hits bear a star. In the library only some 4.9% were active in any assay of this set; here they are far more common.

O=C(NC(=S)Nc1ccccc1N1CCCCC1)c1ccccc1 was read as STAT3 act 104, STAT3 inh -1, STAT1 act 108, APP 5'UTR act 12, STAT1 blocker -10 and NF-kB expr up 1.4.
Screening O=c1c(C=NCc2cccnc2)c(C(F)(F)F)[nH]n1-c1nc2ccccc2s1 returned STAT3 act 54, STAT3 inh 56*, STAT1 act 64, APP 5'UTR act 95, STAT1 blocker 38* and NF-kB expr up 1.5.
For Cc1ccc(S(=O)(=O)N2CCN(C(=O)c3cccs3)CC2)c(C)c1 the results were STAT3 act 112, STAT3 inh -8, STAT1 act 97, APP 5'UTR act 1, STAT1 blocker 3 and NF-kB expr up 1.1.
Cc1nc(N=C(N)N)nc2ccccc12 was read as STAT3 act 116, STAT3 inh -18, STAT1 act 103, APP 5'UTR act 23, STAT1 blocker -3 and NF-kB expr up 1.1.
`C=CCn1c(C)csc1=Nc1ccc(C(C)=O)cc1` gave STAT3 act 100, STAT3 inh 4, STAT1 act 126, APP 5'UTR act 70, STAT1 blocker -30 and NF-kB expr up 2.1.
Screening COc1cccc(NC(=O)N2CCC(n3nnc4ccccc43)CC2)c1 returned STAT3 act 92, STAT3 inh 13, STAT1 act 99, APP 5'UTR act 17, STAT1 blocker 0 and NF-kB expr up 1.3.
For Cc1cc(N2C(=O)C3C4CC(C(Br)C4Br)C3C2=O)no1 (configuration not stated) the results were STAT3 act 96, STAT3 inh 7, STAT1 act 106, APP 5'UTR act -6, STAT1 blocker -7 and NF-kB expr up 1.2.
Screening NC(=O)C1CCN(c2nc(-c3ccccc3)nc3ccccc23)CC1 returned STAT3 act 100, STAT3 inh 4, STAT1 act 92, APP 5'UTR act -7, STAT1 blocker 8 and NF-kB expr up 0.71.
O=C(Nc1ccc(Cl)cc1)c1ccc(Br)cc1F was read as STAT3 act 101, STAT3 inh -2, STAT1 act 140*, APP 5'UTR act 150*, STAT1 blocker -43 and NF-kB expr up 7.8*.
Fc1ccc(-c2nnc(NC3=NCCCCC3)o2)cc1 was read as STAT3 act 20, STAT3 inh 100*, STAT1 act 38, APP 5'UTR act 45, STAT1 blocker 68* and NF-kB expr up 0.65.
For Oc1ccc(N2CCN(c3ncnc4sc5c(c34)CCC5)CC2)cc1 the results were STAT3 act 86, STAT3 inh 22, STAT1 act 85, APP 5'UTR act 11, STAT1 blocker 16 and NF-kB expr up 3.4*.
For c1ccc(-c2onc3cc4c(cc23)OCCO4)cc1 the results were STAT3 act 101, STAT3 inh 3, STAT1 act 146*, APP 5'UTR act 88, STAT1 blocker -52 and NF-kB expr up 3.8*.
CCC(=O)Nc1ccccc1C(=O)OCC(=O)c1ccccc1 was read as STAT3 act 96, STAT3 inh 11, STAT1 act 138*, APP 5'UTR act 76, STAT1 blocker -41 and NF-kB expr up 2.2.
`COCCNc1nnnc2c1sc1nc(N3CCOCC3)c3c(c12)CCCC3` gave STAT3 act 77, STAT3 inh 33, STAT1 act 98, APP 5'UTR act 13, STAT1 blocker 3 and NF-kB expr up 0.47.
Screening COc1ccccc1C(=O)NCc1ccc2c(c1)OCO2 returned STAT3 act 95, STAT3 inh 12, STAT1 act 106, APP 5'UTR act 27, STAT1 blocker -6 and NF-kB expr up 1.3.
For Clc1ccc(-n2ncc3c(NCc4cccs4)ncnc32)cc1 the results were STAT3 act 95, STAT3 inh 13, STAT1 act 134*, APP 5'UTR act 126, STAT1 blocker -37 and NF-kB expr up 2.8.
Screening COc1ccc(-c2cn3cc(C)ccc3n2)cc1OC returned STAT3 act 84, STAT3 inh 22, STAT1 act 134*, APP 5'UTR act 184*, STAT1 blocker -36 and NF-kB expr up 5.7*.
